N-glyco inh = N-linked glycosylation inhibition; D54 ERlucT glycosylation luciferase reporter, 24 h; percent of 100 nM tunicamycin response; reporter increase, % at 12.5 µM; 360,000 tested, 0.23% active;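 active means mean luciferase reporter signal, scaled so untreated is 0 and the glycosylation-blocking control 100, at or above a set limit in every replicate; inconclusive means mean reaches the limit but not every replicate does; inactive means mean below the limit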;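 further: luciferase carries N-glycosylation sites so blocking glycosylation raises the light; 0% = median of neutral control wells and 100% = median of 100 nM tunicamycin wells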
AF4-AF9 inh = inhibitors of human MLL-AF4/AF9 interaction. P42568. AlphaScreen, biotin-AF4 peptide binding to FLAG-AF9. inhibition, % at 10 µM. 350,000 tested, 0.47% active. AID 651704;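 active means every replicate reaching a set inhibition limit, whatever the replicate mean, cut at about 25% in these data; inconclusive means mean inhibition reaches that limit but some replicates miss it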;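 further: 0% = plate neutral control median and 100% = total signal loss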
NSD2 inh = blocks human histone methyltransferase NSD2; NSD2 peptide methylation, AlphaScreen, 120 min; inhibition, % at 12.5 µM; 310,000 tested, 0.54% active; O96028; in the data active means inhibition above about 50%
FN deposition inh = fibronectin deposition inhibition; AH1F fibroblasts, Alexa488-fibronectin deposition fluorescence, overnight; inhibition, % at 12.6 µM; 350,000 tested, 0.086% active; AID 743247;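 active means mean inhibition across replicates of 30% or more, regardless of how many single replicates reach that level; inconclusive means mean under 30% yet at least half of replicates reach 30%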;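 further: positive control wells lacked labelled fibronectin entirely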
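Measured by – fluorescence 485/525 nm · System – AH1F fibroblast monolayer, labelled fibronectin deposition · Amount – 10000 cells per well · Buffer or medium – serum-reduced DMEM (2% serum) · Doses – single dose, pinned · Also added – fluorescent fibronectin at 24 nM final · Schedule – 1 h cell attachment, overnight exposure to compound and label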
RAD52 inh = blocks human RAD52 DNA annealing. P43351. recombinant RAD52 DNA annealing, FRET fluorescence. inhibition, % at 18.7 µM. 360,000 tested, 0.46% active. AID 651710;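 active means every replicate showing at least 50% inhibition; inconclusive means mean inhibition at least 50% but not in every replicate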
RAD54 inh = RAD54 (human) branch migration inhibition | Q92698 | RAD54 Holliday junction branch migration, FAM/BHQ fluorescence | inhibition, % at 10.4 µM | 360,000 tested, 0.14% active;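 active means mean normalized replicate activity at least 40 and at least half of replicates scoring 40 or more; inconclusive means only one of the two criteria met; inactive means mean below 40 and under half of replicates reaching 40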;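 further: 0% = median of neutral control wells and 100% = median of positive control wells; inhibitors cause a drop in the FAM fluorescence signal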
Target sequence (Q92698 whole entry, looked up): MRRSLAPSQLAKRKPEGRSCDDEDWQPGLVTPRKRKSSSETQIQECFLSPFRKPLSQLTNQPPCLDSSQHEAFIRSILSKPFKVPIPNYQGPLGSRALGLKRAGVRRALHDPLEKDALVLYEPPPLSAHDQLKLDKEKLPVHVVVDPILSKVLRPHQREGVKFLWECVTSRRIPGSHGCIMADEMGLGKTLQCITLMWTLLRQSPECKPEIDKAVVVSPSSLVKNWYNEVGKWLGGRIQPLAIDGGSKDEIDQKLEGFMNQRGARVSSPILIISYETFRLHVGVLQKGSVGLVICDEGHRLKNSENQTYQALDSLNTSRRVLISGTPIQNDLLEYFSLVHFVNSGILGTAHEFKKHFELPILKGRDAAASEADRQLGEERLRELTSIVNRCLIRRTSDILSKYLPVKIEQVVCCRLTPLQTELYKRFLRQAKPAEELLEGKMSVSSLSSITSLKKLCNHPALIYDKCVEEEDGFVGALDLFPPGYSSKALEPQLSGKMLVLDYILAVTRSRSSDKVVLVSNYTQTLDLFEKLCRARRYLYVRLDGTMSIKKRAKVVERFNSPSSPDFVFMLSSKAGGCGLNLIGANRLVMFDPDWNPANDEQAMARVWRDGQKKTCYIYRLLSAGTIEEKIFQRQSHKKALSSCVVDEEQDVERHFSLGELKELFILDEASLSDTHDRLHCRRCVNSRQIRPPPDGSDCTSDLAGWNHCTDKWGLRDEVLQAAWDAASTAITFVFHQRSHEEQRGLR
DNA binding = DNA binding artifact in Rad54 counter-screen. 460 tested, 8% active. AC50, µM (top dose mostly 35 µM), inactives show at the highest dose activity change, negative = DNA binding. shares compounds with RAD54 inh. AID 651673. Acridine orange-DNA displacement, fluorescence polarization, 20 min;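 active means signal drop giving an AC50 within twice the top valid tested concentration of each sample, actives reach about 35 µM in these data; inactive means activity opposite to expected, plus the rest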;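 further: polarization loss reports compound binding to salmon sperm DNA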
* marks the source's active call; other numbers are inactive results; i = inactive; ? = inconclusive; . = no result given. Hits are enriched below; roughly 1.2% of the tested compounds scored in any of these assays.

SMILES	N-glyco inh	AF4-AF9 inh	NSD2 inh	FN deposition inh	RAD52 inh	RAD54 inh	others
CN1CCN(CCNC(=O)c2cc3c(=O)n(C)c4ccccc4c3n2C)CC1	8.7	-2.7	.	-42.0	19.5	63.6*	DNA binding=0.4%
C[C@@H]1CN([C@H](C)CO)C(=O)Cc2cc(N(C)C)ccc2O[C@H]1CN(C)Cc1ccc(-c2ccccc2)cc1	.	35.6*	.	-0.2	-7.0	-4.1
CCOc1ccccc1C(=O)Oc1ccc2ccc(O)cc2c1	.	.	0.6	.	.	.
CSC1=NSC2=NC(=O)/C(=C/c3coc4ccc(O)cc4c3=O)C(=N)N12	2.8	-0.9	.	-15.5	i	.
O=C1N/C(=N\S(=O)(=O)c2ccccc2)S/C1=C\c1cc([N+](=O)[O-])ccc1O	2.0	0.0	.	-4.6	i	-66.6
COc1ccc2c3c([nH]c2c1)[C@@H](CO)N(Cc1ccc(Cl)cc1)CC31CCN(Cc2nccs2)CC1	.	6.9	.	-11.9	-42.2	.
COCCCNCCC(CCC(C)C)c1ccc2c(c1)OCO2 (centres undefined)	-1.7	0.8	22.7	1.2	-9.4	?	DNA binding=13.3%
CCCNC(=O)N1CC2(CCN(C(=O)C3CCC3)CC2)c2c([nH]c3cc(OC)ccc23)[C@@H]1CO	.	43.8*	.	.	.	.
Oc1ccc(/C=C/c2ccc3ccccc3n2)cc1	-18.5	3.1	-3.0	-3.9	-22.9	14.7
O=C(CS(=O)(=O)c1ccccc1)Nc1ccc(Br)cn1	0.2	.	-0.1	0.0	.	?	DNA binding=8.1%
C[C@@H]1CN([C@@H](C)CO)C(=O)c2cccc(NC(=O)C3CCOCC3)c2O[C@@H]1CN(C)S(=O)(=O)c1ccccc1	.	-0.6	.	.	1.7	12.1
CCN1CCN(Cc2ccc(NC(=O)c3ccc(C)c(NC(=O)N4CCNC4=O)c3)cc2C(F)(F)F)CC1	-6.1	4.4	.	7.2	-1.1	-6.6
COc1ccc(NC(=O)N2CCCCN3[C@H](CO)[C@H](c4ccc(C5=CCCC5)cc4)[C@H]3C2)cc1	.	15.1	.	.	34.1	3.3
CCO[C@@H]1OC(C(=O)N2CCCC2)=C[C@H](c2ccc3c(c2)OCO3)[C@H]1CCCO	.	-3.7	.	.	3.9	.
O=S(=O)(c1ccc(-c2ccccc2)cc1)N1C[C@@H]2N[C@H](C1)C2c1ccc(-c2cncnc2)cc1 (some centres undefined)	.	-1.5	.	-5.8	28.0	.
Cc1ccc2nc3c(cc(C(=O)NCCc4ccccc4)c(=N)n3CCN3CCOCC3)c(=O)n2c1	4.1	.	.	.	.	10.3
COc1ccccc1C(=O)Nc1ccccc1C(=O)N1CCCC1	-0.4	.	-2.2	.	.	4.8
CCN(CC)CCNc1ccc(CO)c2oc3ccccc3c(=O)c12	43.4*	3.3	19.2	2.1	47.5	80.2*	DNA binding=-23.0%
COc1ccc(S(=O)(=O)Nc2ccc3c(c2)C(=O)N([C@@H](C)CO)C[C@H](C)[C@H](CN(C)C(=O)c2ccccc2)OCCCC[C@@H](C)O3)cc1	.	1.2	.	-2.8	-8.8	5.2
C[C@H](CO)N1C[C@H](C)[C@H](CN(C)Cc2ccc(C(=O)O)cc2)OCCCC[C@H](C)Oc2ccc(NC(=O)c3ccncc3)cc2C1=O	.	-1.6	.	.	100.7*	-0.2
COc1ccc(NC(=O)N2CCCCN3[C@H](C2)[C@H](c2ccc(-c4ccccc4F)cc2)[C@@H]3CO)cc1	.	-12.4	.	13.5	-23.8	12.0
CCCCCCCCn1c2c(c(=N)c3ccccc31)CCC2	13.9	14.5	15.5	-6.7	42.7	.
O=c1cc(CSc2n[nH]c(=O)n2C2CC2)c2ccc(O)cc2o1	0.5	-1.6	-1.1	-0.5	-1.5	?	DNA binding=-1.6%
O=C(c1ccc(Cl)c(S(=O)(=O)N2CCCCC2)c1)N1CCN(Cc2ccccc2)CC1	28.7*	0.0	0.7	2.8	-5.5	10.6
CN(C)CCCNc1nc(-c2ccccc2)nc2ccccc12	5.9	-0.6	1.9	1.3	48.5	66.6*	DNA binding=-21.6%
SMILES	N-glyco inh	AF4-AF9 inh	NSD2 inh	FN deposition inh	RAD52 inh	RAD54 inh	others
C[C@@H]1CCCCO[C@@H](CN(C)S(=O)(=O)c2cccs2)[C@@H](C)CN([C@@H](C)CO)C(=O)c2cc(NS(=O)(=O)c3cn(C)cn3)ccc2O1	.	-2.9	.	-14.0	111.3*	1.8
Oc1ccc(CCNc2c3ccccc3nc3ccccc23)cc1O	37.4*	19.5	16.9	2.5	106.2*	116.1*	DNA binding=25.5µM*
COC(=O)C1=C(C)Nc2nc3ccccc3n2C1c1ccccc1F (centres undefined)	6.6	-2.1	7.4	-4.6	-14.8	?	DNA binding=-12.5%
Cc1ccc(NC2=C(Cl)C(=O)c3ccccc3C2=O)cc1	-5.6	3.1	0.6	6.7	-8.5	-2.9
C[C@@H]1CN([C@@H](C)CO)C(=O)Cc2cc(NC(=O)Nc3ccc4c(c3)OCO4)ccc2O[C@H]1CN(C)CC1CCCCC1	.	26.8*	.	.	23.1	0.3
CC(C)NC(=O)N(C)C[C@H]1Oc2ccc(NC(=O)CCCCCC(=O)Nc3ccccc3N)cc2CC(=O)N([C@H](C)CO)C[C@H]1C	.	?	.	.	-12.0	-9.9
Cc1cccc2c1-c1sc(C(=O)NCCCN3CCCC(C)C3)cc1CO2 (centres undefined)	3.6	7.0	-40.2	3.6	42.9	53.6*	DNA binding=2.1%
O=C1C(c2ccc(F)cc2)N(C2CCCCC2)C(=O)CN1C1CCCC1 (centres undefined)	1.6	.	0.5	-8.4	.	?	DNA binding=-11.7%
C[C@H]1CCCCO[C@@H](CN(C)S(=O)(=O)c2cccs2)[C@@H](C)CN([C@@H](C)CO)C(=O)c2cc(NS(=O)(=O)c3cn(C)cn3)ccc2O1	.	-1.4	.	2.6	109.2*	-0.9
COc1cc2[nH]c3c(=O)n(CCN4CCCCC4)cnc3c2cc1OC	0.7	.	4.3	.	.	54.8*	DNA binding=-14.7%
C[C@@H]1CN([C@H](C)CO)C(=O)Cc2cc(NS(=O)(=O)c3ccc(Cl)cc3)ccc2O[C@@H]1CN(C)Cc1ccc(Cl)c(Cl)c1	.	-1.6	.	.	-2.8	-1.9
C[C@H]1CN(C)C(=O)c2ccccc2O[C@@H]1CN(C)C	.	.	.	-5.1	.	.
Cc1nc2ccccc2c2oc(C(=O)N3CCC(N4CCCCC4)CC3)cc12	-2.0	.	.	.	.	67.1*	DNA binding=-5.1%
CC(=O)N1CC2(C1)[C@@H](c1ccc(-c3ccc(C#N)cc3)cc1)[C@@H](CO)N2C(C)=O	.	-1.7	.	.	-9.4	.
Oc1ccccc1-c1nc(NCCN2CCOCC2)c2ccccc2n1	4.5	.	5.9	-6.7	.	?	DNA binding=9.7%
